For series [1], the system named is Mus musculus. The series is described as follows: Antiobesity activity in B6.V/J ob/ob mouse assessed as change in lung weight at 5 mg/kg, po bid measured after 14 days (reference value: 0.143 +/- 0.013 g). In kind it is functional.
Series [2] in a line: Plasma concentration in Sprague-Dawley rat at 10 mg/kg, iv measured at 8 hrs. The arrangement: dose 10 mg/kg, route intravenous. In kind it is ADME, organism-based. In outline:
(§1)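 Rats fasted 12 h, then dosed orally by gavage or by bolus tail-vein injection at 2 ml/kg. Compound given as a 5 mg/ml solution in N-methyl-2-pyrrolidone/Tween 80/water (1:2:7). Samples taken at various times (n = 5) and stored at −70 °C. Plasma deproteinized with acetonitrile containing carbamazepine internal standard, then quantified by LC-MS/MS.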

In series [3] the test system is Mus musculus. In words: Antiobesity activity in B6.V/J ob/ob mouse assessed as change in liver weight at 25 mg/kg, po bid measured after 14 days (reference value: 3.396 +/- 0.162 g). In kind it is functional.
Series [4] concerns Mus musculus. The series is described as follows: Antiobesity activity in C57BL/6 mouse assessed as inhibition of body weight gain at 50 mg/kg, ip measured after 2 to 12 hrs relative to vehicle-treated control. In kind it is functional. Particulars: C57BL/6, ip, route intraperitoneal.
Series [5] concerns the target T1, 5-hydroxytryptamine receptor 2C (Homo sapiens, UniProt P28335).
T1 sequence (P28335 whole entry): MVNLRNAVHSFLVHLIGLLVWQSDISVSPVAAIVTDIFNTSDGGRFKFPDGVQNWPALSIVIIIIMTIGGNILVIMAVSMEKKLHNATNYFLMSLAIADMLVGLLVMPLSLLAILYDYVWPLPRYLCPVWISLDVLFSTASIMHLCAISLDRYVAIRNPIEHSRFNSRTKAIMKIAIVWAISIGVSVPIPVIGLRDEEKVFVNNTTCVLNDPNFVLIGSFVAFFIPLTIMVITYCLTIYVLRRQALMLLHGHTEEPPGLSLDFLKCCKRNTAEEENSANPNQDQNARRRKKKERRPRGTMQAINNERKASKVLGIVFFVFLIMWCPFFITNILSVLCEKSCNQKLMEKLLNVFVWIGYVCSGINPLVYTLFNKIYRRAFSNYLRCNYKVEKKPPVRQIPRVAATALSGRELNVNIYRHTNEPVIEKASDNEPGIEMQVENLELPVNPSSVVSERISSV
The series is described as follows: Displacement of [3H]-mesulergine from human recombinant 5HT-2C receptor expressed in CHOK1 cell membranes after 30 mins. Further details: species or system CHO-K1. In a few lines: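 Frozen CHO-K1 membranes expressing recombinant human 5-HT2C incubated with 1 nM [3H]mesulergine in 50 mM Tris-HCl pH 7.4 containing 0.1% ascorbic acid and pargyline. Mianserin defined nonspecific binding.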

A short description of series [6]: Terminal half life in Sprague-Dawley rat at 10 mg/kg, iv. In kind it is ADME, organism-based. The arrangement: dose 10 mg/kg, route intravenous. Particulars: in vivo, read-out: beta t1/2. In outline:
as §1

Series [7] in a line: Displacement of [3H]-YM-09151-2 from cloned dopamine D4.2 receptor (unknown origin) expressed in Sf9 cells after 60 mins. The arrangement: species or system Homo sapiens. In a few lines: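 Sf9 membranes with cloned D4.2 receptor incubated with 0.2 nM [3H]YM-09151-2 for 60 min at 27 °C in 50 mM Tris-HCl pH 7.4, 5 mM MgCl2, 5 mM EDTA, 5 mM KCl, 1.5 mM CaCl2. Clozapine defined nonspecific binding. Filtered on glass-fiber filters presoaked in 0.3% PEI.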

The next series has as its target D(2) dopamine receptor (Homo sapiens, UniProt P14416). The series is described as follows: Displacement of [3H]-methylspiperone from dopamine D2L receptor (unknown origin) after 60 mins. In a few lines:
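Receptor membranes incubated at 27 °C, 60 min for D2L and 30 min for D3, with [3H]methylspiperone (0.2 nM for D2L, 0.25 nM for D3) and test compound at a range of concentrations. Buffer was 50 mM Tris-HCl pH 7.4, 10 mM MgCl2, 1 mM EDTA, 120 mM NaCl. Nonspecific binding defined with haloperidol (D2) or GR103691 (D3). IC50 obtained by nonlinear regression.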

A short description of series [8]: Plasma concentration in Sprague-Dawley rat at 10 mg/kg, po measured at 2 hrs. In kind it is ADME, organism-based. Further details: dose 10 mg/kg, route oral. In outline: as §1
Series [9] can be described thus: Oral bioavailability in Sprague-Dawley rat at 10 mg/kg. In kind it is ADME, organism-based. Conditions: in vivo. In outline:
as §1

Series [10] has as its system Mus musculus. In words: Antiobesity activity in B6.V/J ob/ob mouse assessed as inhibition of food intake at 25 mg/kg, ip measured up to 2 hrs relative to vehicle-treated control. In kind it is functional. Conditions: route intraperitoneal. In a few lines:
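Male mice were acclimated 1 week at 23 ± 3 °C and 50 ± 20% humidity, then fasted 24 h. They were dosed once intraperitoneally with vehicle or compound: 50 mg/kg in C57BL/6, or 12.5, 25 or 50 mg/kg in B6.V-Lep^ob/J. Food intake was measured at 2, 6 and 12 h versus vehicle control.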

Series [11] can be described thus: Apparent volume of distribution at steady state in Sprague-Dawley rat at 10 mg/kg, iv. Particulars: in vivo, read-out: Vdss(app). Further details: dose 10 mg/kg, route intravenous. In kind it is ADME, organism-based. In outline:
as §1

Series [12] relates to Mus musculus. The series is described as follows: Antiobesity activity in B6.V/J ob/ob mouse assessed as change in lung weight at 50 mg/kg, po bid measured after 14 days (reference value: 0.143 +/- 0.013 g). In kind it is functional.
A short description of series [13]: Ratio of drug level from brain to plasma in Sprague-Dawley rat at 10 mg/kg, iv measured at 2 hrs. In kind it is ADME, organism-based. The arrangement: dose 10 mg/kg, route intravenous. Particulars: read-out: BPR. In a few lines: as §1
The test system of series [14] is Mus musculus. The series is described as follows: Antiobesity activity in B6.V/J ob/ob mouse assessed as change in kidney weight at 5 mg/kg, po bid measured after 14 days (reference value: 0.339 +/- 0.009 g). In kind it is functional.
The target in series [15] is 5-hydroxytryptamine receptor 7 (Homo sapiens, UniProt P34969). In words: Displacement of [3H]-LSD from human recombinant 5HT-7 receptor expressed in CHOK1 cell membranes after 120 mins. Further details: species or system CHO-K1. In a few lines:
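CHO-K1 membranes expressing human 5-HT7 incubated with 3 nM [3H]LSD for 120 min at 27 °C in 50 mM Tris-HCl pH 7.4, 10 mM MgSO4, 0.5 mM EDTA. Filtered on glass-fiber filters presoaked in 0.3% PEI. Methiothepin defined nonspecific binding.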

Series [16] deals with Mus musculus. The series is described as follows: Antiobesity activity in B6.V/J ob/ob mouse assessed as change in spleen weight at 25 mg/kg, po bid measured after 14 days (reference value: 0.097 +/- 0.052 g). In kind it is functional.
The subject of series [17] is Mus musculus. The series is described as follows: Antiobesity activity in B6.V/J ob/ob mouse assessed as inhibition of body weight gain at 50 mg/kg, ip measured after 12 hrs relative to vehicle-treated control. Particulars: route intraperitoneal. In kind it is functional.
A short description of series [18]: AUClast in Sprague-Dawley rat at 10 mg/kg, iv. In kind it is ADME, organism-based. Further details: time 0 - last, dose 10 mg/kg, route intravenous. Particulars: plasma.
Series [19] in a line: Plasma concentration in Sprague-Dawley rat at 10 mg/kg, po measured at 8 hrs. In kind it is ADME, organism-based. Further details: dose 10 mg/kg, route oral. In a few lines:
as §1

A short description of series [20]: AUC (0 to infinity) in Sprague-Dawley rat at 10 mg/kg, iv. In kind it is ADME, organism-based. Further details: time infinity, dose 10 mg/kg, route intravenous. Conditions: plasma.
Series [21] concerns Mus musculus. In words: Antiobesity activity in B6.V/J ob/ob mouse assessed as reduction of body weight gain at 50 mg/kg, po qd measured after 14 days. The arrangement: dose 50 mg/kg. In kind it is functional, organism-based. In outline:
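Male ob/ob mice (B6.V-Lep^ob/J) received oral doses once daily for 14 days, with vehicle control. Food intake and body weight gain were followed.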

The subject of series [22] is Mus musculus. In words: Antiobesity activity in B6.V/J ob/ob mouse assessed as change in kidney weight at 25 mg/kg, po bid measured after 14 days (reference value: 0.339 +/- 0.009 g). In kind it is functional.

Active and inactive are the calls of the source. The rule behind the calls is not given here.

What is called inhibition in vivo is the percentage by which the read-out fell short of the control. A word on the IC50: it is the concentration needed to halve the response being measured. As usually defined, the bioavailability is dose-corrected exposure relative to a reference, in per cent. A higher bioavailability goes with much systemic uptake. For orientation: AUC(0-t) means exposure summed from dosing to a finite time, without extrapolation to infinity. Low values mean less exposure, high ones more exposure. For orientation: AUC(0-inf) means total exposure, with the tail of the curve extrapolated.

D(2) dopamine receptor, sequence (P14416 whole entry): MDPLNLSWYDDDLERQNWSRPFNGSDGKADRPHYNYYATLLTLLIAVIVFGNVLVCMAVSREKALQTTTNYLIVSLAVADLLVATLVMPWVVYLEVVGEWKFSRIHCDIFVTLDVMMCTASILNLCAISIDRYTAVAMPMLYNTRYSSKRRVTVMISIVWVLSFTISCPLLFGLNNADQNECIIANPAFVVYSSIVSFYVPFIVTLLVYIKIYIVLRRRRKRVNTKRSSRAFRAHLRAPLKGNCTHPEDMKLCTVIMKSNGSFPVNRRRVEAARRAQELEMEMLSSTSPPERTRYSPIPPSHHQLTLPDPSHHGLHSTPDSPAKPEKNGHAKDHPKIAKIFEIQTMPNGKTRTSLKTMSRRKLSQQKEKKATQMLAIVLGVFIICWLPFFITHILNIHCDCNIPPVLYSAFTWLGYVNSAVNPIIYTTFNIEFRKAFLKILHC
5-hydroxytryptamine receptor 7, sequence (P34969 whole entry): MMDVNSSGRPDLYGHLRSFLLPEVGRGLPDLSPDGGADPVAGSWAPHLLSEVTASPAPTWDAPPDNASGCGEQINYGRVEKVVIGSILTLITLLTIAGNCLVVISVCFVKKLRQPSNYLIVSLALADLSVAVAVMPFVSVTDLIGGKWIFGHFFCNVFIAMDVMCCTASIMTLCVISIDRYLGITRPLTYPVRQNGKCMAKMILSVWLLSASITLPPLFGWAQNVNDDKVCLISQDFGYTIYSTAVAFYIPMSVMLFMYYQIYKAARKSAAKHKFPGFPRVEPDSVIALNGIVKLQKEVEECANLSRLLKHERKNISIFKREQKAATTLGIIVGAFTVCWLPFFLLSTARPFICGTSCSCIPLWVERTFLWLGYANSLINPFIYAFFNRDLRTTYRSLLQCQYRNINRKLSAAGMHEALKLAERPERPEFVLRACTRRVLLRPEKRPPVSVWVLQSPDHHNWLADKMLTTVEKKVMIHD

Regarding `Cl.Clc1cccc(Nc2nc(Cc3ccccc3)nc3c2CCNCC3)c1`, the Activity in the series on Mus musculus [1] is reported as 0.124 g; in the series with Mus musculus [3], 3.173 g; in the series on Mus musculus [12] it was 0.14 g; in the series with Mus musculus [14], 0.329 g; in the series on Mus musculus [16], 0.111 g; in the series on Mus musculus [22], 0.329 g. Moreover, the concentration at 8 h amounted to 60 ng/mL in [2] and 30 ng/mL in series [19]. Besides, the figures for the inhibition in vivo at 50 mg/kg with Mus musculus [4] and in the series with Mus musculus [17] were 84.8% and 80.2%, respectively. In addition, the IC50 is 2.3 nM in [5], 900 nM in series [7], 85.8 nM on D(2) dopamine receptor and 1000 nM in series [15]. In addition, the half-life in series [6] is 2.25 h. In [8], this molecule came in with a concentration at 2 h of 50 ng/mL. In series [9], this molecule returned a bioavailability of 55.1%. Moreover, the inhibition in vivo at 25 mg/kg in the series with Mus musculus [10] came out at 99.8%. Besides, in [11], the Vd was found to be 17 L/kg. Moreover, in series [13], the Kp at 2 h is 9.33. Also, the AUC(0-t) in series [18] is 1730 ng·h/mL. The AUC(0-inf) in series [20] is 1910 ng·h/mL. For the same molecule, the outcome in the series with Mus musculus [21] was inactive.

For the origin of these results see ChEMBL document CHEMBL2390866, “Novel pyrimidoazepine analogs as serotonin 5-HT(2A) and 5-HT(2C) receptor ligands for the treatment of obesity” (Eur J Med Chem, 2013).
